Assay results from ChEMBL document CHEMBL4371006, “Discovery of N-[4-(Quinolin-4-yloxy)phenyl]benzenesulfonamides as Novel AXL Kinase Inhibitors” (J Med Chem, 2018).

Legend:
[1] = molecular target: Mitogen-activated protein kinase kinase kinase 20 (Homo sapiens, UniProt Q9NYL2); assay: Binding affinity to ZAK in SILAC-labeled human MDA-MB-231 cells lysate by mass spectrometry based kinAffinity assay; format: subcellular
Method in brief: (§1)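 MDA-MB-231 lysate applied to KinAffinity matrix of immobilized broadband kinase inhibitors at graded densities to obtain BC50 per target. Competition then run with increasing free compound to give CC50; Kd derived by Cheng-Prusoff. Two competition experiments in parallel to check equilibrium, one with lysate pre-incubated with compound before adding matrix. Quantitation by mass spectrometry.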

[2] = molecular target: 5'-AMP-activated protein kinase subunit beta-1 (Homo sapiens, UniProt Q9Y478); assay: Binding affinity to PRKAB1 in SILAC-labeled human MDA-MB-231 cells lysate by mass spectrometry based kinAffinity assay; format: subcellular; method in brief: as §1
[3] = Efflux ratio of apparent permeability from basolateral to apical side over apical to basolateral side in human Caco2 cells at 10 uM after 2 hrs by LC-MS/MS analysis; format: ADME, cell-based; settings: Caco-2
Method in brief: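 Caco-2 monolayers differentiated 3 weeks, integrity checked by Lucifer yellow transport. Compound at 10 µM for 2 h; apical transport buffer (glucose, 10 mM HEPES, HBSS, pH 6.5, 100 µM Lucifer yellow), basolateral buffer pH 7.4. Papp = (dQ/dt)/C0A; efflux ratio = Papp(B→A)/Papp(A→B).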

[4] = Apparent half-life of the terminal disposition phase in mouse at 3 mg/kg, iv by LC/MS/MS analysis; settings: in vivo, read-out: t1/2 lambda z (converted)
[5] = molecular target: Tyrosine-protein kinase Fyn (Homo sapiens, UniProt P06241); assay: Binding affinity to FYN in SILAC-labeled human MDA-MB-231 cells lysate by mass spectrometry based kinAffinity assay; format: subcellular
Method in brief: (§2)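 Chemical proteomics: MDA-MB-231 lysate bound to matrix of immobilized broad kinase inhibitors at several densities (BC50), then competed with increasing free compound (CC50); proteins quantified by mass spectrometry, Kd via Cheng-Prusoff. Two competition formats run in parallel to check equilibrium.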

[6] = molecular target: 5'-AMP-activated protein kinase catalytic subunit alpha-1 (Homo sapiens, UniProt Q13131); assay: Binding affinity to PRKAA1 in SILAC-labeled human MDA-MB-231 cells lysate by mass spectrometry based kinAffinity assay; format: subcellular; method in brief: as §1
[7] = molecular target: Serine/threonine-protein kinase PLK4 (Homo sapiens, UniProt O00444); assay: Binding affinity to PLK4 in SILAC-labeled human MDA-MB-231 cells lysate by mass spectrometry based kinAffinity assay; format: subcellular; method in brief: as §1
Focal adhesion kinase 1 = Focal adhesion kinase 1 (Homo sapiens, UniProt Q05397); assay: Binding affinity to FAK in SILAC-labeled human MDA-MB-231 cells lysate by mass spectrometry based kinAffinity assay; format: subcellular; method in brief: as §2
LIM domain kinase 1 = LIM domain kinase 1 (Homo sapiens, UniProt P53667); assay: Binding affinity to LIMK1 in SILAC-labeled human MDA-MB-231 cells lysate by mass spectrometry based kinAffinity assay; format: subcellular; method in brief: as §2
[8] = Stability in mouse plasma assessed as parent compound remaining; format: ADME, cell-free
[9] = molecular target: 5'-AMP-activated protein kinase subunit gamma-1 (Homo sapiens, UniProt P54619); assay: Binding affinity to PRKAG1 in SILAC-labeled human MDA-MB-231 cells lysate by mass spectrometry based kinAffinity assay; format: subcellular; method in brief: as §1
[10] = molecular target: Receptor-interacting serine/threonine-protein kinase 2 (Homo sapiens, UniProt O43353); assay: Binding affinity to RIPK2 in SILAC-labeled human MDA-MB-231 cells lysate by mass spectrometry based kinAffinity assay; format: subcellular; method in brief: as §1
[11] = molecular target: Cyclin-G-associated kinase (Homo sapiens, UniProt O14976); assay: Binding affinity to GAK in SILAC-labeled human MDA-MB-231 cells lysate by mass spectrometry based kinAffinity assay; format: subcellular; method in brief: as §2
[12] = molecular target: Tyrosine-protein kinase CSK (Homo sapiens, UniProt P41240); assay: Binding affinity to CSK in SILAC-labeled human MDA-MB-231 cells lysate by mass spectrometry based kinAffinity assay; format: subcellular; method in brief: as §2
[13] = molecular target: Dual specificity mitogen-activated protein kinase kinase 2 (Homo sapiens, UniProt P36507); assay: Binding affinity to MAP2K2 in SILAC-labeled human MDA-MB-231 cells lysate by mass spectrometry based kinAffinity assay; format: subcellular; method in brief: as §2
[14] = molecular target: T1, Tyrosine-protein kinase receptor UFO (Homo sapiens, UniProt P30530); assay: Binding affinity to AXL in SILAC-labeled human MDA-MB-231 cells lysate by mass spectrometry based kinAffinity assay; format: subcellular; method in brief: as §2
T1 sequence (P30530 whole entry): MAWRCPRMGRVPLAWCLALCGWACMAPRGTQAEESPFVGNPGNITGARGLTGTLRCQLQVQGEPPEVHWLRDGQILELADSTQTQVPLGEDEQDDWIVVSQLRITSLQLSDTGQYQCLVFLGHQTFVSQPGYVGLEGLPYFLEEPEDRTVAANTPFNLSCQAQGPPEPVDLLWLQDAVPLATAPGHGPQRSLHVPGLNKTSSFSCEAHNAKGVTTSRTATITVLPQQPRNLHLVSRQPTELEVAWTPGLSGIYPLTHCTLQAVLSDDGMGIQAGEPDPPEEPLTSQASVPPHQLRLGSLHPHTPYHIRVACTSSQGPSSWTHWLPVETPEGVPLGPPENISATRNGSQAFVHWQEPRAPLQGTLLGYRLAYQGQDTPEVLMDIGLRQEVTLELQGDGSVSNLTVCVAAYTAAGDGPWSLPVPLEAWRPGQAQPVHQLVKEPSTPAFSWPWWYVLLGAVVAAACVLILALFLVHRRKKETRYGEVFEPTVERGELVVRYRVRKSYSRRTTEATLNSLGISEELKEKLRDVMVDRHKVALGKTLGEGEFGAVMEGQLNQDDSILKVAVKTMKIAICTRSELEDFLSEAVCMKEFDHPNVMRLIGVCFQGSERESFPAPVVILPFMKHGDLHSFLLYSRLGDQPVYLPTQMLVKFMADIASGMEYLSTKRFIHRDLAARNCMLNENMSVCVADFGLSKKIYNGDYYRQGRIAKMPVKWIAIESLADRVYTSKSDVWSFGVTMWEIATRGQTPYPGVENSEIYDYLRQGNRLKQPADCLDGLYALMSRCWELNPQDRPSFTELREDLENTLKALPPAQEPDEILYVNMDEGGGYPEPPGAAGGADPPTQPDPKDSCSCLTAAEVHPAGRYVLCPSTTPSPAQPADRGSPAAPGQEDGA

[15] = Intrinsic clearance in human liver microsomes at 5 uM after 60 mins in presence of NADPH by LC-MS/MS analysis; format: ADME, Microsome; settings: read-out: CLH
Method in brief: (§3)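 Compound at 5 µM with 1 mg/mL human or mouse liver microsomes plus an NADPH-regenerating system, in 100 mM potassium phosphate at 37°C. Reactions were stopped with acetonitrile at sampling times. Percent remaining versus time 0 was measured by HPLC, in duplicate.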

[16] = molecular target: Proto-oncogene tyrosine-protein kinase Src (Homo sapiens, UniProt P12931); assay: Binding affinity to SRC in SILAC-labeled human MDA-MB-231 cells lysate by mass spectrometry based kinAffinity assay; format: subcellular; method in brief: as §1
[17] = molecular target: Serine/threonine-protein kinase 10 (Homo sapiens, UniProt O94804); assay: Binding affinity to LOK in SILAC-labeled human MDA-MB-231 cells lysate by mass spectrometry based kinAffinity assay; format: subcellular; method in brief: as §2
[18] = Intrinsic clearance in mouse liver microsomes at 5 uM after 60 mins in presence of NADPH by LC-MS/MS analysis; format: ADME, Microsome; settings: read-out: CLH; method in brief: as §3

Chain of Receptor-interacting serine/threonine-protein kinase 2 (O43353 whole entry): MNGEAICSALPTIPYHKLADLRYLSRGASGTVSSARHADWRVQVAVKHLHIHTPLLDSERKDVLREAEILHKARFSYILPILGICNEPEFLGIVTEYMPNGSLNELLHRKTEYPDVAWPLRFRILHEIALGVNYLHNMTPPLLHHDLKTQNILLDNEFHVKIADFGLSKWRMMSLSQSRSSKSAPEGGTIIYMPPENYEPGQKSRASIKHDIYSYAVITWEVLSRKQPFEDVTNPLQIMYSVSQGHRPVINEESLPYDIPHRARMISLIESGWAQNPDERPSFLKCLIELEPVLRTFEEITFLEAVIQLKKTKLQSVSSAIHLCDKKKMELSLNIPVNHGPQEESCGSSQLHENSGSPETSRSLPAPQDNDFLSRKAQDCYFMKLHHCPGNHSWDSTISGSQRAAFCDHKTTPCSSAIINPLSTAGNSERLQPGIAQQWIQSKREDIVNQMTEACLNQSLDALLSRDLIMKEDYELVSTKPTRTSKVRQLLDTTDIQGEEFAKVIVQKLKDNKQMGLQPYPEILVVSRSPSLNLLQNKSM
Chain of Cyclin-G-associated kinase (O14976 whole entry): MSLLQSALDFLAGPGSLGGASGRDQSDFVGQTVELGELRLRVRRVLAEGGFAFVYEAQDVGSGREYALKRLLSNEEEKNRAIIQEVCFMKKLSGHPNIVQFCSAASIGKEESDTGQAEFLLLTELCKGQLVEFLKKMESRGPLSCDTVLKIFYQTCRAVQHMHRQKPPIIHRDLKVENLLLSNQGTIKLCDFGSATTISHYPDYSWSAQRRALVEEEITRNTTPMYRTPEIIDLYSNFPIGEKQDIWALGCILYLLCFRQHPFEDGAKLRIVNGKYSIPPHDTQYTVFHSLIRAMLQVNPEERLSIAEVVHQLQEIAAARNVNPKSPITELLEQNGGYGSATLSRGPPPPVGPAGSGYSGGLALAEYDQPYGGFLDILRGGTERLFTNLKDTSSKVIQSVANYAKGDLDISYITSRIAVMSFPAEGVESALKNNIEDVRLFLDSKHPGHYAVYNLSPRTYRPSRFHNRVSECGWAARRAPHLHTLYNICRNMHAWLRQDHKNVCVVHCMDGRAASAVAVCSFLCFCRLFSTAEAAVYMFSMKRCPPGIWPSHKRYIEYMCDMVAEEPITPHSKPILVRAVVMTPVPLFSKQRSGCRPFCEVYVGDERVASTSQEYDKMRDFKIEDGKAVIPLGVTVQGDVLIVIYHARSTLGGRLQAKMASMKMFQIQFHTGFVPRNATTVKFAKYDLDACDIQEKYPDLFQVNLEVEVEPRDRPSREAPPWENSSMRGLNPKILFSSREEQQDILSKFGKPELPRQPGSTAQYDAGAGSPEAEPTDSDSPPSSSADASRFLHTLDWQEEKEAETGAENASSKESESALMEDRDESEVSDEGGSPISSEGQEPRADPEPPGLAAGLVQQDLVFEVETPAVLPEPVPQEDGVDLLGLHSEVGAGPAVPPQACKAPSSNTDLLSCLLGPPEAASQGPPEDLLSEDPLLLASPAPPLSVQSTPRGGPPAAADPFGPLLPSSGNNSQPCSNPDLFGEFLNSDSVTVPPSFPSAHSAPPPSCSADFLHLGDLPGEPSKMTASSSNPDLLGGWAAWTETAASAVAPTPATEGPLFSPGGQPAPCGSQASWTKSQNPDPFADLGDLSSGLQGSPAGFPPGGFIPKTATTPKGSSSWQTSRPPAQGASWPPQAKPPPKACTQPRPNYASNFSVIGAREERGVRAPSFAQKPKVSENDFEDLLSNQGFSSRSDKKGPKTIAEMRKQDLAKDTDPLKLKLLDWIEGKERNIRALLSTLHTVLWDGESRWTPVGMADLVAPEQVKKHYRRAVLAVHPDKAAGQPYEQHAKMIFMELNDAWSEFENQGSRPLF
Chain of Tyrosine-protein kinase CSK (P41240 whole entry): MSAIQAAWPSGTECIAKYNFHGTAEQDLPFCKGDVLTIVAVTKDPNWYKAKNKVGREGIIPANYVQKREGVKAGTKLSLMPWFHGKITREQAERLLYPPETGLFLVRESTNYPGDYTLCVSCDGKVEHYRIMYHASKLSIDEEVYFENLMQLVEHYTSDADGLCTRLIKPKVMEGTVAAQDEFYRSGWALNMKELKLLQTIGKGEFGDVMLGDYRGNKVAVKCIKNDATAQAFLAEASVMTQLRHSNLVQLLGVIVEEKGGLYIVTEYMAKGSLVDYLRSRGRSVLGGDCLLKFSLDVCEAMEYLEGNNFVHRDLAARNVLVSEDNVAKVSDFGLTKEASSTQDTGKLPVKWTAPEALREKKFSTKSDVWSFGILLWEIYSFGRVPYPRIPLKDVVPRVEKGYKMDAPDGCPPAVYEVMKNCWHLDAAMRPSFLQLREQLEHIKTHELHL
Chain of Dual specificity mitogen-activated protein kinase kinase 2 (P36507 whole entry): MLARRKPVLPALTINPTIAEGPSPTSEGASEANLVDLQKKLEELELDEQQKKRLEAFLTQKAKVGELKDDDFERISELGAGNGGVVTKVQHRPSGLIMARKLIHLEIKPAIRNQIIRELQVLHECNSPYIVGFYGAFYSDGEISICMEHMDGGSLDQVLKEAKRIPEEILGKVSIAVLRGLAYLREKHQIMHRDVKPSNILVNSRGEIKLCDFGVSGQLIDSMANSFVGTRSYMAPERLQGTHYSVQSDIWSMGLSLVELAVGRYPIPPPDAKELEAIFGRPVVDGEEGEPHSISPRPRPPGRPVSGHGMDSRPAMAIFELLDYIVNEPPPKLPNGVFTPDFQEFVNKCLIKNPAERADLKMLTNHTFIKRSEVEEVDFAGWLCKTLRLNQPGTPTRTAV
Chain of Serine/threonine-protein kinase 10 (O94804 whole entry): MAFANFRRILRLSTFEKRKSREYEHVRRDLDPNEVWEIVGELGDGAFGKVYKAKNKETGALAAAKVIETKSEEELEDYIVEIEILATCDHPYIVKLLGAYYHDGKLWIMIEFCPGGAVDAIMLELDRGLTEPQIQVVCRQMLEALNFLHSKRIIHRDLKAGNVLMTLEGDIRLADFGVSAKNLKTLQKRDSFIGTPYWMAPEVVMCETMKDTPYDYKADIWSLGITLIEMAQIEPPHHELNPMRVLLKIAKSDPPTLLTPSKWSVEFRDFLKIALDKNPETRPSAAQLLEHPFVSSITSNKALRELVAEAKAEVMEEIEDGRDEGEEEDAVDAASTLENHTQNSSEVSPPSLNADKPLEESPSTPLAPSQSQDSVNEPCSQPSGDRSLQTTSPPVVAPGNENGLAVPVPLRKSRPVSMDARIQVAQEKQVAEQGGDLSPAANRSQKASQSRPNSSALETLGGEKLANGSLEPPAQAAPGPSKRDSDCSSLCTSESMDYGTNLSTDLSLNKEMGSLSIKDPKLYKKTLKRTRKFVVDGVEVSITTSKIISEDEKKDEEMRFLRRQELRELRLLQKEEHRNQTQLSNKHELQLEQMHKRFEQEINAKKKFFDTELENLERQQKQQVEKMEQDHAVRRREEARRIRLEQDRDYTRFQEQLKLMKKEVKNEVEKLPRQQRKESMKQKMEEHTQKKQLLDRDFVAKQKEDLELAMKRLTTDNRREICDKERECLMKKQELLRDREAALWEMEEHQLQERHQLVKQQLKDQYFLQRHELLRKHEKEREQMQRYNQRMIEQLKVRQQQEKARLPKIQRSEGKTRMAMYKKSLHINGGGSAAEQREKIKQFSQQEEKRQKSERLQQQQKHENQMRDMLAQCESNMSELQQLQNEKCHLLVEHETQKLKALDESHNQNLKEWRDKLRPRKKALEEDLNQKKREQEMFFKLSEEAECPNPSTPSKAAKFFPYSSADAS
Chain of 5'-AMP-activated protein kinase subunit gamma-1 (P54619 whole entry): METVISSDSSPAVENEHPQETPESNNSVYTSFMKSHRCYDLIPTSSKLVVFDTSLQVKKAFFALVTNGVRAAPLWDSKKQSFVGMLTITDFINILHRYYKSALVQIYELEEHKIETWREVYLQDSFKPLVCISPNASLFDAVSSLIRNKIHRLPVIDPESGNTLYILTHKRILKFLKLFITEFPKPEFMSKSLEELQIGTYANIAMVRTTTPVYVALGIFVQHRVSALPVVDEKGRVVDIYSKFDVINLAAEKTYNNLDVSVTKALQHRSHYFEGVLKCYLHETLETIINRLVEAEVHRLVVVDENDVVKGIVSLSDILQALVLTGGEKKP
Chain of Serine/threonine-protein kinase PLK4 (O00444 whole entry): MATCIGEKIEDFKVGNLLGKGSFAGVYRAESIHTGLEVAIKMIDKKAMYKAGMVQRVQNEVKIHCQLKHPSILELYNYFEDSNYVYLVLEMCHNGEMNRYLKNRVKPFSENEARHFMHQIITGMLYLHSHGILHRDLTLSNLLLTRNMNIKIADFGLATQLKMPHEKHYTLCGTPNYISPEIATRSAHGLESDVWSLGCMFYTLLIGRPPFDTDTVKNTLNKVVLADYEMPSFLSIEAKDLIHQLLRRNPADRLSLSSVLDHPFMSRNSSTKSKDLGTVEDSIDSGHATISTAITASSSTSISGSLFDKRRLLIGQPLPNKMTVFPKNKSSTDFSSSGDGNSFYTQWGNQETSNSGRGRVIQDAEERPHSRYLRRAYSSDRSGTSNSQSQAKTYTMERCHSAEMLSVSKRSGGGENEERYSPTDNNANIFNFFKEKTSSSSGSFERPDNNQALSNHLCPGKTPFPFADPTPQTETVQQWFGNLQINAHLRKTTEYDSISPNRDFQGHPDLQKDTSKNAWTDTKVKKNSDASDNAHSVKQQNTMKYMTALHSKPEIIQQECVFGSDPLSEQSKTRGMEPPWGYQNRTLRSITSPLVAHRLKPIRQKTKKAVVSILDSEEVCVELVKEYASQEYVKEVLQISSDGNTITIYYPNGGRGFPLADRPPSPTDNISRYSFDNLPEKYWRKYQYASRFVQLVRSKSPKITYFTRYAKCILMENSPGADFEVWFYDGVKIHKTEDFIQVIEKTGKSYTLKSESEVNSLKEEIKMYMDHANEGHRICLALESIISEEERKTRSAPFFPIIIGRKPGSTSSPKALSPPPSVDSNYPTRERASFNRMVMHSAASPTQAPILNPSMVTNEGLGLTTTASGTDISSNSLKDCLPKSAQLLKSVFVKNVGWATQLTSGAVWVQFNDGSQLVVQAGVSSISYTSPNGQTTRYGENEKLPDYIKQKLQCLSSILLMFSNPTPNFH

SMILES | Kd(free) [1] | Kd(free) [2] | efflux ratio at 2 h, 10 µM [3] | half-life [4] | Kd(free) [5] | Kd(free) [6] | Kd(free) [7] | Kd(free) (Focal adhesion kinase 1) | Kd(free) (LIM domain kinase 1) | Stability [8] | Kd(free) [9] | Kd(free) [10] | Kd(free) [11] | Kd(free) [12] | Kd(free) [13] | Kd(free) [14] | microsomal CLint at 5 µM [15] | Kd(free) [16] | Kd(free) [17] | microsomal CLint at 5 µM [18]
COc1cc2c(Oc3ccc(NS(=O)(=O)c4cc(F)ccc4F)cc3F)ccnc2cc1OCCCN1CCN(C)CC1 | 1180 nM | 1257 nM | 2.3 | 18.7 h | 64 nM | 616 nM | 53 nM | 4445 nM | 130 nM | 108% | 825 nM | 43 nM | 2448 nM | 270 nM | 6917 nM | 15 nM | 60.5 µL/min/mg | 254 nM | 3780 nM | 143 µL/min/mg
COc1cc2c(Oc3ccc(NS(=O)(=O)c4cc(F)ccc4F)cc3F)ccnc2cc1OCCCN1CCCC(C)C1 (stereo not given) |  |  | 6.6 | 8.5 h |  |  |  |  |  | 98.8% |  |  |  |  |  |  | 18.3 µL/min/mg |  |  | 19.1 µL/min/mg
COc1cc2c(Oc3ccc(NS(=O)(=O)c4c(F)cccc4F)cc3F)ccnc2cc1OCCCN1CCN(C)CC1 | 3210 nM | 2279 nM |  |  | 38 nM | 786 nM | 48 nM | 2212 nM | 93 nM |  | 1871 nM | 17 nM | 4166 nM | 30 nM | 8852 nM | 6 nM |  | 96 nM | 3039 nM | 
